Source: PubChem BioAssay
Shown are actives, neighbours in structure and some others; about 1.2% of the full set was active somewhere.
CaV13 ICDI inh: Disruptors of the CACNA1D IQ motif to Ca2+-dependent inactivation inhibitor domain association, primary screening, Förster resonance energy transfer in intact living …. HEK cells, CFP/YFP FRET ICDI-IQ, plate reader, 10 min; percent FRET-ratio fall versus neutral wells. inhibition, % at 12.3 µM. hit rate 0.098% among 340,000. AID 743397;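 active means mean replicate inhibition of at least 30% and at least 1% of replicates passing that level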;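 further: 0% = median of the neutral control wells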
CAL PDZ FP-1: CAL PDZ (human) peptide binding inhibition | Q9HD26 | purified CAL PDZ, TMR-peptide fluorescence polarization, 1 h | inhibition, % at 24.9 µM | hit rate 0.92% among 300,000;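 active means mean inhibition of at least 30% with at least half of replicates also reaching 30%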;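 further: 0% = DMSO neutral control and 100% = excess unlabeled competitor peptide PRC23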
CAL PDZ FP-2: human CAL PDZ-peptide interaction inhibition. Q9HD26. purified CAL PDZ, TMR-peptide fluorescence polarization, 1 h. inhibition, % at 20 µM. hit rate 0.02% among 330,000. AID 504414;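 active means highest replicate inhibition of at least 40%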;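 further: plate controls were DMSO neutral control wells for no effect and unlabeled competitor peptide control wells for full effect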
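Material – purified CerCALP PDZ construct · Detection – FP readout, S and P plane fluorescence · Measure – percent inhibition from loss of millipolarization · Controls – unlabelled peptide for full inhibition, DMSO wells as neutral · Probe or stimulus – TMR-labelled reporter peptide T*-PRC34 bound in PDZ groove · Times – 1 h at RT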
ARNT-TACC3 inh: ARNT/TACC3 interaction disruption; hit rate 0.66% among 390,000; AlphaScreen His-ARNT PAS-B/GST-TACC3 binding, luminescence; TACC3 fragment carries E629A point mutation; inhibition, % at 9.99 µM;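 active means mean inhibition of replicates at least 50% and at least half of replicates each reaching 50%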;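 further: 0% = complete ARNT plus TACC3 wells and 100% = ARNT alone without TACC3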
Numbers without * were called inactive; x = no result shown; + = active, no number.

SMILES	CaV13 ICDI inh	CAL PDZ FP-1	CAL PDZ FP-2	ARNT-TACC3 inh
COCC(=O)N1[C@H](CO)[C@@H](c2ccccc2)[C@@H]1C#N	x	x	x	22
COc1ccc(/C=N/NC(=O)c2ccc(-c3ccccc3)cc2)cc1O	-3	2	-3	2
Cc1noc(C)c1S(=O)(=O)N(CC(=O)NCc1ccc(F)cc1)c1ccc(C(C)C)cc1	-4	44*	-3	-5
O=S(=O)(c1ccc(F)cc1)N1CCN=C1SCc1cccnc1	4	5	0	0
O=C(CN1CC(=O)Oc2ccccc21)OCC(=O)c1cccc(Br)c1	x	-1	0	73*
COc1cc(/C=N/NC(=O)c2cccc([N+](=O)[O-])c2)cc(OC)c1O	-4	-4	-2	3
CNC[C@@H]1Oc2ncc(C#Cc3cccc(OC)c3)cc2C(=O)N([C@@H](C)CO)C[C@@H]1C	x	x	x	13
COCc1nnc(NC(=O)c2ccc(S(=O)(=O)N(C)Cc3ccccc3)cc2)o1	-2	0	-2	49*
C[C@@H]1CN([C@@H](C)CO)C(=O)c2cc(NC(=O)CCCN(C)C)ccc2O[C@@H]1CN(C)S(C)(=O)=O	x	x	x	5
CC(Oc1ccccc1)C(=O)N1CCc2ccccc2C1 (stereo not drawn)	-20	x	0	-2
Cc1cc(C)c2nc(NNC(=O)c3ccc(S(=O)(=O)N4CC(C)CC(C)C4)cc3)sc2c1 (stereo not drawn)	-7	-3	0	14
CC(=O)Nc1ccc(C(=O)NNC(=O)c2cccc(C)c2)cc1	-2	41*	-1	38
Cc1cccc(Nc2nc(N)c([N+](=O)[O-])c(NCCO)n2)c1	-5	47*	-1	-3
Cc1cccc(CC(=O)NCC(=O)NCc2cc(=O)n(C)c(=O)n2C)c1	-3	62*	-1	2
Cc1ccc2c(c1)N(CC(=O)NCCCN1CCN(C)CC1)C(=O)CO2	-3	64*	0	-1
COc1ccccc1Nc1nc(NCCO)nc(N2CCCC2)n1	-5	0	-1	+
O=C(Nc1ccc(-c2csc(Nc3ccccc3)n2)cc1)c1ccccc1	-9	-3	-1	-21
CCS(=O)(=O)Nc1ccc2c(c1)C(=O)N(C)C[C@@H](OC)[C@H](C)CN(CCC(F)(F)F)[C@H](C)CO2	x	x	x	-2
COCCn1cnc2c(c1=O)c1nc3ccccc3nc1n2/N=C/c1cccc(OC)c1	2	34*	-3	5
C[C@H](CO)N1C[C@H](C)[C@@H](CN(C)C(=O)C2CCCCC2)OCCCC[C@H](C)Oc2ccc(NC(=O)Cc3ccccc3)cc2C1=O	x	x	x	1
O=C(N/N=C/c1ccccn1)c1ccc(Br)o1	-5	0	1	69*
COc1ccc(S(=O)(=O)N[C@@H]2CC[C@@H](CC(=O)N3CCC(Cc4ccccc4)CC3)O[C@H]2CO)cc1	x	x	x	-5
COc1ccc(S(=O)(=O)Nc2ccc3c(c2)C(=O)N([C@H](C)CO)C[C@@H](C)[C@H](CN(C)C(=O)NC2CCCCC2)OCCCC[C@@H](C)O3)cc1	x	x	x	0
O=[N+]([O-])c1ccc(C2=NN(CCO)C(=Nc3ccc(OC(F)(F)F)cc3)SC2)cc1	-4	31*	0	3
CC(C)NC(=O)/C(C#N)=C/c1cccc(NC(=O)c2ccccc2Cl)c1	-5	-2	0	0
SMILES	CaV13 ICDI inh	CAL PDZ FP-1	CAL PDZ FP-2	ARNT-TACC3 inh
COc1ccccc1C(=O)NNC(=O)c1ccc(NC(=O)C(C)C)cc1	x	66*	-2	-3
COc1ccc(CNC/C=C/c2ccccc2)cc1	-4	-1	-2	0
CCN(CC)c1ccc(N2C(=O)CSC2=S)cc1	-6	45*	-4	36
O=S(=O)(N[C@@H]1CC[C@H](CCn2cc(-c3cccc(F)c3)nn2)O[C@H]1CO)c1ccc(F)cc1	x	x	x	0
C[C@@H]1CCCCO[C@H](CN(C)C(=O)Nc2ccc3c(c2)OCO3)[C@@H](C)CN([C@H](C)CO)C(=O)c2cc(NS(=O)(=O)c3ccccc3)ccc2O1	x	x	x	-4
Cc1cccc(C(=O)OC(C)C(=O)N2CCc3ccccc3C2)c1C (stereo not drawn)	-6	52*	-1	-2
O=C(CSc1nnc(CNC(=O)c2ccccc2F)o1)NC1CCCC1	-2	37*	0	0
Cc1ccnc2nc(C(=O)OCCOc3ccc(F)cc3)nn12	-2	-3	40*	-4
O=c1[nH]c2ccccc2nc1/C=C/c1ccccc1	+	0	-3	-21
Cc1ccc(S(=O)(=O)N2CC(C)N(C(=O)N3CCOCC3)C2)cc1 (stereo not drawn)	-4	-4	-2	9
N#CCSc1nc2cc(C(=O)N3CCCC3)ccc2c(=O)n1Cc1ccccc1	x	-1	x	-13
COC(=O)c1ccc2c(=O)n(Cc3ccc(C(=O)NCCCN4CCC(C)CC4)cc3)c(=S)[nH]c2c1	-2	-7	-3	-8
C/C(O)=c1/c(=O)nc2cccc3c2=c1c1ccccc1c3=O	-5	-4	-1	46*
CCC(=O)N(C)C[C@@H]1Oc2ncc(-c3ccccc3OC)cc2C(=O)N([C@H](C)CO)C[C@@H]1C	x	x	x	-6
CCOC(=O)C1=C(C)NC(C)=C(C(=O)OCC)C1c1ccc(C)o1	-4	74*	-1	-11
COC1=C(Nc2ccc(OC)cc2)C(=O)c2ccccc2C1=O	-3	-2	1	53*
Cc1noc(C)c1NC(=O)N(C)C[C@@H]1OCCCC[C@H](C)Oc2ccc(NS(C)(=O)=O)cc2C(=O)N([C@@H](C)CO)C[C@H]1C	x	x	x	2
O=C(NCc1cccnc1)c1cc(-c2ccccc2)on1	x	-4	-2	-1
CC(C)NC(=O)N1CCCCN2[C@H](CO)[C@H](c3ccc(C#Cc4ccccc4)cc3)[C@@H]2C1	x	x	x	6
O=C(c1ccc(F)cc1)N1CC[C@@H]2[C@H](CO)Nc3ccc(C#Cc4ccccc4F)cc3[C@@H]21	x	x	x	4
Cc1ccccc1/C=N/N1C(=O)CSC1=S	-19	-1	-1	39*
Oc1ccccc1C=NNC(=S)NN=Cc1ccccc1O	-7	-8	5	61*
CN1CCN(C(=O)C2=C[C@@H](C3CC3)C[C@@H](OCCCCO)O2)CC1	x	x	x	-2
COc1ccc(/C=C/C(=O)N2CCN(c3ccccc3)CC2)cc1S(=O)(=O)N1CCOCC1	-4	52*	0	3
O=C(CSc1ccc2nnc(-c3ccccn3)n2n1)Nc1ccccc1C(F)(F)F	-3	1	-2	52*
C[C@@H]1CN([C@@H](C)CO)C(=O)c2cc(C3=CCCC3)cnc2O[C@H]1CN(C)C(=O)Cc1ccncc1	x	x	x	1
CCCc1c(C)nc(N2CCN(c3ccccc3OC)CC2)[nH]c1=O	-3	55*	-3	-1
